We go through 6 compounds from ChEMBL document CHEMBL1129547, “Synthesis and biological evaluation of naphthyldesferrithiocin iron chelators” (1996).

The nature of assay [1]: The amount of iron absorbed by the untreated over a period of 3 days animals at prodrug dosage of 300(umol/kg) (route per oral)using 40% cremophore as vehical in Cebus monkeys. Format: functional. In outline: (§1)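 Baseline period in iron-overloaded Cebus monkeys housed in metabolic cages on a low-iron liquid diet begun 7 days before dosing, fed by body weight with intake monitored. Iron intake and output were measured over the 3 days before drug administration (day −2 to day 0). Urine and feces were collected at 24-h intervals and iron determined by flame atomic absorption. Net balance = intake − (urinary + fecal iron).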

Assay [2] can be described thus: The amount of iron absorbed by the treated animals at postdrug dosage of 300(umol/kg) (route per oral)using 40% cremophore as vehical in Cebus monkeys. Format: functional. In outline:
(§2)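 Iron-overloaded Cebus monkeys were kept in metabolic cages on a low-iron liquid diet starting 7 days before dosing, fed by body weight with intake monitored, and fasted 24 h before dosing. They were sedated with ketamine (7–10 mg/kg im) plus scopolamine (0.04–0.07 mg/kg im). Urine and feces were collected every 24 h over days 1–3 and iron measured by flame AA. Iron balance = dietary intake − (urinary + fecal iron).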

Assay [3] can be described thus: The amount of iron absorbed by the untreated over a period of 3 days animals at prodrug dosage of 300(umol/kg) (route sub cutaneous) using 40% cremophore as vehical in Cebus monkeys. The assay is classed as functional. In outline:
as §1

Assay [4] in a line: The amount of iron absorbed by the treated animals at postdrug dosage of 300(umol/kg) (route sub cutaneous) using 40% cremophore as vehical in Cebus monkeys. The assay is classed as functional. In outline: as §2
The nature of assay [5]: The amount of iron absorbed by the treated animals at postdrug dosage of 150(umol/kg) (route sc)using distill water as vehical. The assay is classed as functional, Cercopithecidae. In outline:
as §2

The nature of assay [6]: The amount of iron absorbed by the untreated over a period of 3 days animals at prodrug dosage of 150(umol/kg) (route sc)using distill water as vehical. Format: functional, Cercopithecidae. In outline: as §1
Assay [7] can be described thus: The amount of iron absorbed by the treated animals at postdrug dosage of 150(umol/kg) (route per oral)using 40% cremophore as vehical in Cebus monkeys. The assay is classed as functional. In outline:
as §2

A short description of assay [8]: The amount of iron absorbed by the untreated over a period of 3 days animals at prodrug dosage of 150(umol/kg) (route per oral)using 40% cremophore as vehical in Cebus monkeys. Format: functional. In outline: as §1

For `O=C(O)[C@@H]1CSC(c2c(O)ccc3ccccc23)=N1`, the Predrug stood at 54 µg/kg in assay [1] and 26 µg/kg in assay [3]. Further, the Postdrug in assay [2] is 63 µg/kg; in assay [4], -9 µg/kg.

In the case of `O=C(O)[C@H]1CSC(c2cc3ccccc3cc2O)=N1`, the Predrug in assay [1] was found to be 25 µg/kg; in assay [3], 164 µg/kg. The Postdrug in assay [2] is -162 µg/kg; in assay [4], 156 µg/kg.

Regarding `O=C(O)[C@H]1CSC(c2c(O)ccc3ccccc23)=N1`, the Predrug in assay [1] came to 358 µg/kg. In assay [2], this compound came in with a Postdrug of 381 µg/kg.

With `O=C(O)[C@@H]1CSC(c2cc3ccccc3cc2O)=N1`, the Predrug in assay [1] is 118 µg/kg; in assay [3], 80 µg/kg. Also, the Postdrug in assay [2] stood at 49 µg/kg; in assay [4] it was 120 µg/kg.

As to `CC(=O)N(O)CCCCCNC(=O)CCC(=O)N(O)CCCCCNC(=O)CCC(=O)N(O)CCCCCN` [DEFEROXAMINE], the Postdrug in assay [5] was 245 µg/kg. Moreover, the Predrug in assay [6] was found to be 217 µg/kg.

Consider `C[C@]1(C(=O)O)CSC(c2ncccc2O)=N1` [DESFERRITHIOCIN], for which the Postdrug in assay [7] is -500 µg/kg. Also, in assay [8], the Predrug was determined as 230 µg/kg.
